Laboratory results as given in paper PMC6061410 (Clinical Drug Investigation, 2018).
Like-named read-outs stand apart in the source and are kept apart here.

How the values were obtained:
[1] = cited from earlier work
[2] = Pharmacokinetics after single and multiple doses, part 1; format: in vivo, human; details: for AUCτ,ss,norm / Cmax,ss,norm / AUC0–24,norm / Cmax,norm / AUC(0-t) / AUC / Cmax: gMean (%CV); for AUC: AUCτ,ss; for Tmax: median and range (minimum, maximum)
Outline: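 Randomised 3:1 double-blind placebo-controlled groups (9 active, 3 placebo) of healthy young or elderly subjects took 5- or 25-mg tablets. Dosing was a single dose on day 1, QD or BID for 10 days from day 4, and a single dose on day 14. Fasted on days 1 and 14. Blood was sampled through day 23 and urine after first and last doses (QD only). Plasma/urine LC-MS/MS used a seven-point calibration. Geometric mean (%CV) values were reported.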

[3] = elderly, 25 mg QD, multiple dose
[4] = elderly, 50 mg QD, multiple dose

## C[C@@H](Oc1ccc(S(C)(=O)=O)cc1C(=O)N1C[C@@H]2C[C@]2(c2cc(C(F)(F)F)on2)C1)C(F)(F)F [BI 425809]
[1]; 90% CI 45.1–55.4
  Adjusted gMean ratio Cmax, tablet fasted vs. oral solution fasted: 50.0%
[1]; 90% CI 74.0–87.6
  Adjusted gMean ratio AUC0–tz, tablet fasted vs. oral solution fasted: 80.5%
[1]; high-fat/high-calorie breakfast ~ 1000 kcal, 90% CI 115.7–137.0
  Adjusted gMean ratio AUC0–tz, tablet fed vs. strongly fasted: 125.9%
[1]; high-fat/high-calorie breakfast ~ 1000 kcal, 90% CI 128.3–157.4
  Adjusted gMean ratio Cmax, tablet fed vs. strongly fasted: 142.1%
[1]; single dose 25 mg tablet
  increase in AUC, high-fat/high-calorie meal vs. fasted: 26%
  increase in Cmax, high-fat/high-calorie meal vs. fasted: 42%
[1]; single doses 0.5–150 mg, oral solution, young healthy male volunteers
  median time to maximum plasma concentration: ~ 45 min
[1]; single doses up to 100 mg, oral solution, young healthy male volunteers
  tolerability of single doses: generally well tolerated
[2]; 10 and 25 mg, tablet
  dose proportionality of exposure parameters (Cmax, AUC0–24, Cmax,ss and AUCτ,ss): dose proportionality was observed
[2]; QD groups
  linearity index: ~1
[2]; all treatment groups
  time to steady state after the start of multiple dosing: 2 to 6 days
[2]; doses of ≥ 50 mg, tablet
  dose proportionality of exposure: clearly less than dose proportional
[2]; [3]
  AUCτ,ss,norm: 439 (11.6) nmol·h/L/mg
  Cmax,ss,norm: 24.7 (10.9) nmol/L/mg
[2]; elderly, 25 mg QD, single dose
  AUC0–24,norm: 139 (18.5) nmol·h/L/mg
  Cmax,norm: 9.4 (18.7) nmol/L/mg
[2]; [4]
  AUCτ,ss,norm: 278 (30.8) nmol·h/L/mg
  Cmax,ss,norm: 16.0 (25.0) nmol/L/mg
[2]; elderly, 50 mg QD, single dose
  AUC0–24,norm: 112 (17.9) nmol·h/L/mg
  Cmax,norm: 7.43 (25.9) nmol/L/mg
[2]; human, plasma, oral, 10 mg, AUC0–24, young, 10 mg QD, single dose
  AUC(0-t): 1.41 µM·h
[2]; human, plasma, oral, 10 mg, young, 10 mg QD, multiple dose
  AUC: 3.87 µM·h
[2]; human, plasma, oral, 10 mg, Cmax, young, 10 mg QD, single dose
  Cmax: 109 nM
[2]; human, plasma, oral, 10 mg, tmax,ss, young, 10 mg QD, multiple dose
  Tmax: 4.5 h
[2]; human, plasma, oral, 25 mg, AUC0–24, elderly, 25 mg QD, single dose
  AUC(0-t): 3.46 µM·h
[2]; human, plasma, oral, 25 mg, AUC0–24, young, 25 mg QD, single dose
  AUC(0-t): 3.72 µM·h
[2]; human, plasma, oral, 25 mg, elderly, 25 mg QD, multiple dose
  AUC: 11 µM·h
[2]; human, plasma, oral, 25 mg, young, 25 mg QD, multiple dose
  AUC: 10.6 µM·h
[2]; human, plasma, oral, 25 mg, Cmax, elderly, 25 mg QD, single dose
  Cmax: 235 nM
[2]; human, plasma, oral, 25 mg, Cmax, young, 25 mg QD, single dose
  Cmax: 278 nM
[2]; human, plasma, oral, 25 mg, Cmax,ss, elderly, 25 mg QD, multiple dose
  Cmax: 618 nM
[2]; human, plasma, oral, 25 mg, Cmax,ss, young, 25 mg QD, multiple dose
  Cmax: 582 nM
[2]; human, plasma, oral, 25 mg, tmax, elderly, 25 mg QD, single dose
  Tmax: 3.5 h
[2]; human, plasma, oral, 25 mg, tmax, young, 25 mg QD, single dose
  Tmax: 4.5 h
[2]; human, plasma, oral, 25 mg, tmax,ss, elderly, 25 mg QD, multiple dose
  Tmax: 3 h
[2]; human, plasma, oral, 25 mg, tmax,ss, young, 25 mg QD, multiple dose
  Tmax: 3.75 h
[2]; human, plasma, oral, 50 mg, AUC0–24, elderly, 50 mg QD, single dose
  AUC(0-t): 5.62 µM·h
[2]; human, plasma, oral, 50 mg, AUC0–24, young, 50 mg QD, single dose
  AUC(0-t): 6.02 µM·h
[2]; human, plasma, oral, 50 mg, elderly, 50 mg QD, multiple dose
  AUC: 13.9 µM·h
[2]; human, plasma, oral, 50 mg, young, 50 mg QD, multiple dose
  AUC: 14.2 µM·h
[2]; human, plasma, oral, 50 mg, Cmax, elderly, 50 mg QD, single dose
  Cmax: 371 nM
[2]; human, plasma, oral, 50 mg, Cmax, young, 50 mg QD, single dose
  Cmax: 397 nM
[2]; human, plasma, oral, 50 mg, Cmax,ss, elderly, 50 mg QD, multiple dose
  Cmax: 802 nM
[2]; human, plasma, oral, 50 mg, Cmax,ss, young, 50 mg QD, multiple dose
  Cmax: 800 nM
[2]; human, plasma, oral, 50 mg, tmax, elderly, 50 mg QD, single dose
  Tmax: 4.5 h
[2]; human, plasma, oral, 50 mg, tmax, young, 50 mg QD, single dose
  Tmax: 4.5 h
[2]; human, plasma, oral, 50 mg, tmax,ss, elderly, 50 mg QD, multiple dose
  Tmax: 4.5 h
[2]; human, plasma, oral, 50 mg, tmax,ss, young, 50 mg QD, multiple dose
  Tmax: 3.5 h
[2]; human, plasma, oral, 75 mg, AUC0–24, young, 75 mg BID, single dose, fed
  AUC(0-t): 12 µM·h
[2]; human, plasma, oral, 75 mg, AUC0–24, young, 75 mg QD, single dose, fasted
  AUC(0-t): 7.17 µM·h
[2]; human, plasma, oral, 75 mg, young, 75 mg QD, multiple dose
  AUC: 16.5 µM·h
[2]; human, plasma, oral, 75 mg, Cmax, young, 75 mg BID, single dose, fed
  Cmax: 884 nM
[2]; human, plasma, oral, 75 mg, Cmax, young, 75 mg QD, single dose, fasted
  Cmax: 451 nM
[2]; human, plasma, oral, 75 mg, Cmax,ss, young, 75 mg QD, multiple dose
  Cmax: 1020 nM
[2]; human, plasma, oral, 75 mg, tmax, young, 75 mg BID, single dose
  Tmax: 4.02 h
[2]; human, plasma, oral, 75 mg, tmax,ss, young, 75 mg BID, multiple dose, tmax,22 given
  Tmax: 3.5 h
[2]; human, plasma, oral, 75 mg, tmax,ss, young, 75 mg QD, multiple dose
  Tmax: 4.5 h
[2]; in vivo
  exposure multiple (AUC0–24 and Cmax), 75-mg BID dose group vs 25-mg dose group: 3.2 fold
[2]; multiple dosing
  increase in AUCτ,ss, 75 mg BID vs. 75 mg QD: 14%
  increase in Cmax,ss, 75 mg BID vs. 75 mg QD: 90%
[2]; read-out: Cmax,ss, young, 10 mg QD, multiple dose
  Cmax: 221 nM
[2]; young, 10 mg QD, multiple dose
  AUCτ,ss,norm: 387 (22.2) nmol·h/L/mg
  Cmax,ss,norm: 22.1 (19.5) nmol/L/mg
